From ChEMBL document CHEMBL1800057, “Discovery of dual inducible/neuronal nitric oxide synthase (iNOS/nNOS) inhibitor development candidate 4-((2-cyclobutyl-1H-imidazo[4,5-b]pyrazin-1-yl)methyl)-7,8-difluoroquinolin-2(1H)-one (KD7332) part 2: identification of a novel, potent, and selective series of benzimidazole-quinolinone …” (J Med Chem, 2010)

How the values were obtained:
[1] = Plasma clearance in mouse at 3 mg/kg, iv and 10 mg/kg, po; format: ADME, organism-based
[2] = Volume of distribution at steady state in mouse at 3 mg/kg, iv and 10 mg/kg, po; format: ADME, organism-based; details: in vivo, read-out: Vdss
[3] = Cmax in mouse at 3 mg/kg, iv and 10 mg/kg, po; format: ADME, organism-based; details: in vivo
[4] = AUC in mouse at 3 mg/kg, iv and 10 mg/kg, po; format: ADME, organism-based; details: plasma
[5] = Half life in mouse at 10 mg/kg, po; format: ADME, organism-based; design: dose 10 mg/kg, route oral; details: in vivo
[6] = Oral bioavailability in mouse at 10 mg/kg; format: ADME, organism-based; details: in vivo
[7] = biological target: Nitric oxide synthase, inducible (Homo sapiens, UniProt P35228); experiment: Inhibition of human iNOS expressed in HEK293 cells assessed as inhibition of nitric oxide production after 18 hrs using 2,3-diaminonaphthalene by fluorescence assay; format: cell-based
Method in brief: (§1)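 HEK293 cells grown to ~70% confluence in DMEM/10% FBS with pen/strep, transiently transfected with 10 μg human or murine iNOS plasmid plus Fugene 6 for 4 h at 37 °C, 10% CO2. Cells replated at 5e5 cells/mL and dosed with compound at once; 1400W (100 μM final) as positive control. After 18 h, DAN (10 μg/mL final) in HCl (0.1 N final) added for 20 min at room temperature. Fluorescence read after NaOH (0.12 N final).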

Nitric oxide synthase 1 [8] = biological target: T1, Nitric oxide synthase 1 (Homo sapiens, UniProt P29475); experiment: Inhibition of human nNOS expressed in HEK293 cells assessed as inhibition ionomycin induced nitric oxide production incubated for 24 hrs measured after 18 hrs of ionomycin challenge using 2,3-diaminonaphthalene by fluorescence assay; format: cell-based
Method in brief: (§2)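 HEK293 cells transfected for 4 h at 37 °C with human nNOS (10 μg) or human eNOS (15 μg) plasmid (Fugene 6, 3:1). Cells replated at 5e5 cells/mL and dosed with compound at once; SEITU (100 μM final) as positive control. After 24 h, cells activated with A23187 (83 nM final) for eNOS or ionomycin (30 μM final) for nNOS. NO read 18 h later as nitrite-DAN fluorescence.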

Nitric oxide synthase 3 = biological target: T2, Nitric oxide synthase 3 (Homo sapiens, UniProt P29474); experiment: Inhibition of human eNOS expressed in HEK293 cells assessed as inhibition A23187 induced nitric oxide production incubated for 24 hrs measured after 18 hrs of […] challenge using 2,3-diaminonaphthalene by fluorescence assay; format: cell-based; method in brief: as §2
T2 sequence (P29474 whole entry): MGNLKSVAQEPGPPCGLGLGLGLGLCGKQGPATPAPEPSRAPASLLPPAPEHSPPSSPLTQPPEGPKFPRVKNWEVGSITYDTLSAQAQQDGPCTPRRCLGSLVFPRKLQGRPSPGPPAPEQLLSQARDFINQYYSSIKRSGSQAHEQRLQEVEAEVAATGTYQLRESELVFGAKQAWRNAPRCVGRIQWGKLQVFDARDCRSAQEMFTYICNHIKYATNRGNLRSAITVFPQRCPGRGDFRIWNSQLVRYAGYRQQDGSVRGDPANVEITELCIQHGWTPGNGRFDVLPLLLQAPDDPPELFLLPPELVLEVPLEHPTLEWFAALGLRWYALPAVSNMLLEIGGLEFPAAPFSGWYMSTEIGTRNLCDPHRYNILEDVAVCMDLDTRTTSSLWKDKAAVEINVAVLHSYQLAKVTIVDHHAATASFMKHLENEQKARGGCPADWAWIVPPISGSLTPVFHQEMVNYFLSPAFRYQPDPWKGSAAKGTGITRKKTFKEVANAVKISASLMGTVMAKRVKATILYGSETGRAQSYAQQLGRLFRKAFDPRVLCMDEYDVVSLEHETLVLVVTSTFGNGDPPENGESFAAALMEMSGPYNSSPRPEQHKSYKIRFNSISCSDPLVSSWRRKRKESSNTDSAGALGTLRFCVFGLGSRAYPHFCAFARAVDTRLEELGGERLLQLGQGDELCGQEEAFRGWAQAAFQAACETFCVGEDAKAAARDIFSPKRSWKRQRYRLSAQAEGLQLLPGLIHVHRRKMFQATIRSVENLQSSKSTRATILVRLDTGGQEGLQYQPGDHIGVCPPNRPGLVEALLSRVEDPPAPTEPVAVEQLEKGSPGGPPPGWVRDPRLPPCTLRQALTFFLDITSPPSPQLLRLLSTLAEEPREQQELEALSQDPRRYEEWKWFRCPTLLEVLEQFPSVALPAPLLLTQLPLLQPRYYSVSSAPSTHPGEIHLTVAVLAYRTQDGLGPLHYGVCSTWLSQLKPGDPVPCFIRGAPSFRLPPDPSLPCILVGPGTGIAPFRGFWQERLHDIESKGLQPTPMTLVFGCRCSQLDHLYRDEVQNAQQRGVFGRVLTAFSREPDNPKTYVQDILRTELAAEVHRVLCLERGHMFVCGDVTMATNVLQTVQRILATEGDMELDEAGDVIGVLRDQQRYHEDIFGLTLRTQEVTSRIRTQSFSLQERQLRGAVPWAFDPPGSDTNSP

Liver = experiment: Half life in mouse liver microsomes assessed as formation of oxidation product and glucuronide conjugate; format: ADME, Microsome
Method in brief: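 Mouse liver microsomes run under combined phase I oxidation and phase II glucuronide conjugation; half-life reported in minutes.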

Homo sapiens [9] = species on record: Homo sapiens; experiment: Ratio of IC50 for human eNOS to EC50 for human iNOS
Homo sapiens [10] = species on record: Homo sapiens; experiment: Ratio of IC50 for human nNOS to EC50 for human iNOS
[11] = biological target: T3, Nitric oxide synthase, inducible (Mus musculus, UniProt P29477); experiment: Inhibition of mouse iNOS expressed in HEK293 cells assessed as inhibition of nitric oxide production after 18 hrs using 2,3-diaminonaphthalene by fluorescence assay; format: cell-based; method in brief: as §1
T3 sequence (P29477 whole entry): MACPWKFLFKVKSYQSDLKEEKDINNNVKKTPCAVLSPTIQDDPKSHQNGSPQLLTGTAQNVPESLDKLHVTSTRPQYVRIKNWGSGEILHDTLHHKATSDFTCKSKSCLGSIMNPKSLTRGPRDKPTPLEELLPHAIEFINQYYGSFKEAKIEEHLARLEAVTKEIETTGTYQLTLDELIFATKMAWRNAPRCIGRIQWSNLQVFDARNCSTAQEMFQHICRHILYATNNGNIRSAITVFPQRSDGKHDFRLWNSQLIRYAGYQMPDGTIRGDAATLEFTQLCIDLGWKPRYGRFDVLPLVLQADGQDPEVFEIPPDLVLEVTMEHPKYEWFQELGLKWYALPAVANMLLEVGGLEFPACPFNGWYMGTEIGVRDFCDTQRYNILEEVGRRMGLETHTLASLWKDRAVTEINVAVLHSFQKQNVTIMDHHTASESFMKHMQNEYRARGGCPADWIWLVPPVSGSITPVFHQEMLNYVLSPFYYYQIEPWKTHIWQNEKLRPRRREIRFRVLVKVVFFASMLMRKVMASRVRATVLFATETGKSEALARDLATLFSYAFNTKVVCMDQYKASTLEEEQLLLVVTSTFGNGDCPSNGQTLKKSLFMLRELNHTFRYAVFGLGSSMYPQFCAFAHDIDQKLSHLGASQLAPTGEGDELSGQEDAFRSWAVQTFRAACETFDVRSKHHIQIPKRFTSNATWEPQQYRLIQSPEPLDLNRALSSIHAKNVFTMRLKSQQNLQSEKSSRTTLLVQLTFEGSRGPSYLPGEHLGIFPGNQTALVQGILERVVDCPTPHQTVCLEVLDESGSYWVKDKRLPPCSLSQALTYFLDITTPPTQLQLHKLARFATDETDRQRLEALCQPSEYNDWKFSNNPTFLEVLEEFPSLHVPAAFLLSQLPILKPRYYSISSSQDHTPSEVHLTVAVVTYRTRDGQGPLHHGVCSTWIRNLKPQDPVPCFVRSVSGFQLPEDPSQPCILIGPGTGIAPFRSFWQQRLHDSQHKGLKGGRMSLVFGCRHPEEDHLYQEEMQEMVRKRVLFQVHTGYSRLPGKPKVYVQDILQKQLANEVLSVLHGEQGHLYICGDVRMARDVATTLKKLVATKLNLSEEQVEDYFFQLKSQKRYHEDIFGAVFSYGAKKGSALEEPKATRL

Mus musculus = experiment: Inhibition of LPS-induced iNOS activation in BALB/c mouse assessed as plasma nitrate levels administered via oral gavage before LPS challenge measured after 6 to 8 hrs using 2,3-diaminonaphthalene by fluorescence assay; format: functional
Method in brief: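 Male BALB/c mice dosed by oral gavage (90% PEG/5% Tween 80/5% PVP + 0.5% w/v CMC) immediately before LPS (10 mg/kg ip in 0.9% NaCl). Mice killed at 6 h. EDTA plasma analysed for nitrate and drug levels; nitrite measured by DAN fluorescence.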

[12] = Half life in mouse at 3 mg/kg, iv and 10 mg/kg, po; details: in vivo
[13] = Plasma clearance in rhesus monkey at 3 mg/kg, iv and 10 mg/kg, po; format: ADME, organism-based, Macaca mulatta
Method in brief: (§3)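 Rhesus pharmacokinetics: 3 mg/kg iv and 10 mg/kg po, HCl salt. Clp, t1/2, Vdss, Cmax, AUC, oral t1/2 and %F reported.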

[14] = Half life in rhesus monkey at 3 mg/kg, iv and 10 mg/kg, po; format: ADME, organism-based, Macaca mulatta; details: in vivo; method in brief: as §3
[15] = Volume of distribution at steady state in rhesus monkey at 3 mg/kg, iv and 10 mg/kg, po; format: ADME, organism-based, Macaca mulatta; details: in vivo, read-out: Vdss; method in brief: as §3
[16] = Cmax in rhesus monkey at 3 mg/kg, iv and 10 mg/kg, po; format: ADME, organism-based, Macaca mulatta; details: in vivo; method in brief: as §3
[17] = AUC in rhesus monkey at 3 mg/kg, iv and 10 mg/kg, po; format: ADME, organism-based, Macaca mulatta; details: plasma; method in brief: as §3
[18] = Half life in rhesus monkey at 10 mg/kg, po; format: ADME, organism-based, Macaca mulatta; design: dose 10 mg/kg, route oral; details: in vivo
[19] = Bioavailability in rhesus monkey at 3 mg/kg, iv and 10 mg/kg, po; format: ADME, organism-based, Macaca mulatta; details: in vivo; method in brief: as §3
[20] = biological target: T4, Nitric oxide synthase 3 (Homo sapiens) (UniProt P29474); experiment: Inhibition of human eNOS expressed in HEK293 cells assessed as inhibition A23187 induced nitric oxide production at 100 uM incubated for 24 hrs measured after 18 hrs of […] challenge using 2,3-diaminonaphthalene by fluorescence assay; format: cell-based
T4 sequence (whole entry): T2 sequence (P29474 whole entry)

Nitric oxide synthase 1 [21] = biological target: T1, Nitric oxide synthase 1; experiment: Inhibition of human nNOS expressed in HEK293 cells assessed as inhibition ionomycin induced nitric oxide production at 10 uM incubated for 24 hrs measured after 18 hrs of ionomycin challenge using 2,3-diaminonaphthalene by fluorescence assay; format: cell-based

T1 sequence (P29475 whole entry): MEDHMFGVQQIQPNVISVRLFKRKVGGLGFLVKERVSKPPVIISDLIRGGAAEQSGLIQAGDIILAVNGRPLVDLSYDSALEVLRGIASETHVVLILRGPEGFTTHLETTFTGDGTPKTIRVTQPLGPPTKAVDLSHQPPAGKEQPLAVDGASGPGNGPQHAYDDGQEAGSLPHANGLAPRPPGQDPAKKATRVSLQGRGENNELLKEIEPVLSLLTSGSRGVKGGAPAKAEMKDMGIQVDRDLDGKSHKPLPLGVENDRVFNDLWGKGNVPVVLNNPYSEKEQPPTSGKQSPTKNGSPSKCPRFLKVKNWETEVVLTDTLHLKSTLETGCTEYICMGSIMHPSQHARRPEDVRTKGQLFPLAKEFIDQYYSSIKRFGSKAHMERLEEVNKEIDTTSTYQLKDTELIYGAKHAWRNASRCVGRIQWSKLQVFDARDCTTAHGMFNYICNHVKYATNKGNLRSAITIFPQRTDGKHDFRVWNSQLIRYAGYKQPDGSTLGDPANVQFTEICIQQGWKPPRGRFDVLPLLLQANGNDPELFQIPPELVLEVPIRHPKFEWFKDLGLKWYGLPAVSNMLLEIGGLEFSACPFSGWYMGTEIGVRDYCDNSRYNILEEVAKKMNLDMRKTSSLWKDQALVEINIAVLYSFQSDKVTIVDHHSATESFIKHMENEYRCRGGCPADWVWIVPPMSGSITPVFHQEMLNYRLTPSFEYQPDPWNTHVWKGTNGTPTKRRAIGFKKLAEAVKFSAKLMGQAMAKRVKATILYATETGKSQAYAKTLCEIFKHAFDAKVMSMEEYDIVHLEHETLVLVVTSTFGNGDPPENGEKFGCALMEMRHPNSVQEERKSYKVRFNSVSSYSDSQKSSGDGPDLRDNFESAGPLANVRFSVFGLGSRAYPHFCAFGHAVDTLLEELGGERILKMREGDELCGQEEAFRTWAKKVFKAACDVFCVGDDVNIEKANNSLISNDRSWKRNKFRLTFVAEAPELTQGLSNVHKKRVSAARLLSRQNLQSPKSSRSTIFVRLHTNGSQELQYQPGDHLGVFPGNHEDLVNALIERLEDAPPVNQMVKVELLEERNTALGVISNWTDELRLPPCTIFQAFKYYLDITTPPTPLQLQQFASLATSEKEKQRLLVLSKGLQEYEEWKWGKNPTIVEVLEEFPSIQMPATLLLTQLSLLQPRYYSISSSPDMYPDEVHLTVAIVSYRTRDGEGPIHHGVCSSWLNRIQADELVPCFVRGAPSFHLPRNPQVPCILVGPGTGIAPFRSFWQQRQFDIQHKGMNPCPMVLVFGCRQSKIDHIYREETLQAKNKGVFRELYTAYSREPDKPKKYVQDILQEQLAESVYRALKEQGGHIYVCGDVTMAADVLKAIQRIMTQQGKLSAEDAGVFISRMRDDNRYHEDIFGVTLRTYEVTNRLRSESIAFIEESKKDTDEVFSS
Sequence of Nitric oxide synthase, inducible (Homo sapiens, UniProt P35228) (P35228 whole entry): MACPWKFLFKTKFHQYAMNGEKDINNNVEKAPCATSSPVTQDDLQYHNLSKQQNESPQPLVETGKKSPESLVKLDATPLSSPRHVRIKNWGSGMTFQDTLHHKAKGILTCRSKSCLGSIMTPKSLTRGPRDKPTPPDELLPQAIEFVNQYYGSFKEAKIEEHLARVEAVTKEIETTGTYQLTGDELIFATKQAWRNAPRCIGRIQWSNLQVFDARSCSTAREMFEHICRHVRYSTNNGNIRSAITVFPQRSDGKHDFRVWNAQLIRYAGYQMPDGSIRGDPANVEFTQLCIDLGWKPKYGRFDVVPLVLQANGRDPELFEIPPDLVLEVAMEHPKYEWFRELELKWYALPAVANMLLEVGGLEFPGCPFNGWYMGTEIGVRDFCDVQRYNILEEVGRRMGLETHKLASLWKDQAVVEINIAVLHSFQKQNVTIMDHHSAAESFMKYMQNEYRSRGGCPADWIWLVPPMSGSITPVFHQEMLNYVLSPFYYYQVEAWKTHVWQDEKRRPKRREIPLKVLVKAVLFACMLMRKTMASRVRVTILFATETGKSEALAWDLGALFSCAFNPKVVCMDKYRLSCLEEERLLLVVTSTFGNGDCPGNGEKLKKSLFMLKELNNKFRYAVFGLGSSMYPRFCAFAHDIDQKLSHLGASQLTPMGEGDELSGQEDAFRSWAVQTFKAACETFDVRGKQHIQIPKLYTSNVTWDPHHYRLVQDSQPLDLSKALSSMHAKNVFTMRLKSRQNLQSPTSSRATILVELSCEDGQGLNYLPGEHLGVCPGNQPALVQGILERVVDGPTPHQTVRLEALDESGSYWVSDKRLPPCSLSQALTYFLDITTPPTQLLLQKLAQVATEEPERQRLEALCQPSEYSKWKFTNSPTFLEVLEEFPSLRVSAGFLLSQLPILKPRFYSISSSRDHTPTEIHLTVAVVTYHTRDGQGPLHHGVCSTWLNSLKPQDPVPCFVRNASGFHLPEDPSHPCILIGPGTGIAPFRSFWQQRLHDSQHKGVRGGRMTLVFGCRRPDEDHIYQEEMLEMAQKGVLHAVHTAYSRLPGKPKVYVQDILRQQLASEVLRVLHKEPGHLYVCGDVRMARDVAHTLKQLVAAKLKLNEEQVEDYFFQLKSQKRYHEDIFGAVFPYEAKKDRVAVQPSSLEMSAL

## CC(C)c1nc2ccccc2n1Cc1cc(=O)[nH]c2c(F)c(F)ccc12
[1]
  clearance: 5.9 mL/min/kg
[2]
  Vd: 0.7 L/kg
[3]
  Cmax: 14000 ng/mL
[4]
  AUC: 19300 ng·h/mL
[5]
  half-life: 2.6 h
[6]
  bioavailability: 58%
[7]
  EC50: 0.8 µM
Nitric oxide synthase 1 [8]
  EC50: 0.65 µM
Nitric oxide synthase 3
  EC50: 11.3 µM
Liver
  t1/2: > 2 h
Homo sapiens [9]
  Ratio EC50: 14
Homo sapiens [10]
  Ratio EC50: 0.8
[11]
  EC50: 4.4 µM
Mus musculus
  ED50: 6 mg/kg
[12]
  half-life: 2.1 h

## Cl.O=c1cc(Cn2c(C3CC(F)(F)C3)nc3nccnc32)c2cccc(F)c2[nH]1
[13]
  clearance: 8.6 mL/min/kg
[14]
  half-life: 6.6 h
[15]
  Vd: 1.8 L/kg
[16]
  Cmax: 3400 ng/mL
[17]
  AUC: 21000 ng·h/mL
[18]
  half-life: 6.1 h
[19]
  bioavailability: 100%

## O=c1cc(Cn2c(-c3cncs3)nc3ccccc32)c2ccc(F)c(F)c2[nH]1
[7]
  EC50: 8.6 µM
Nitric oxide synthase 1 [8]
  EC50: > 10 µM
Nitric oxide synthase 3
  EC50: > 100 µM
Liver
  t1/2: 0.717 h
Homo sapiens [9]
  Ratio EC50: > 12
Homo sapiens [10]
  Ratio EC50: > 12
[20]
  inhibition: < 50%
Nitric oxide synthase 1 [21]
  inhibition: < 50%
